The nature of assay [1]: Cytotoxicity against human EOL-1 cells after 48 hrs by MTT assay. The class given is functional, cell-based. To be noted: EOL1, 48 h. In short, it runs like this: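 Cells seeded at 5.0 × 10^4/well, preincubated 24 h at 37 °C, then exposed to 1.56–50 μM for 48 h (0.1% DMSO vehicle); MTT 4 h at 37 °C, formazan dissolved in DMSO, A578 (ref 630 nm). IC50 = lowest concentration giving 50% growth reduction vs vehicle; mean ± SEM, three independent experiments in triplicate.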
A general note: Tetrazolium dyes change colour on reduction, which living cells bring about.

The subject of assay [2] is EOL1. Put plainly: Reduction in Flt3 protein level in human EOL-1 cells at 15 uM after 24 hrs by Western blot analysis. The assay is classed as functional. As to conditions: EOL1, 24 h. In short, it runs like this:
(§1)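 Treated EoL-1 lysed in RIPA buffer, protein by Folin-Lowry, resolved on 12% SDS-PAGE; probed with rabbit polyclonal anti-FLT3 or anti-STAT5A (1:500) and anti-GAPDH (1:1000), HRP anti-rabbit secondary, chemiluminescence. Band intensities normalized to GAPDH and compared with vehicle control; mean ± SEM, three independent experiments.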

Assay [3] has as its system EOL1. As to the kind of experiment: Reduction in Flt3 protein level in human EOL-1 cells at 15 uM after 48 hrs by Western blot analysis. The class given is functional. To be noted: EOL1, 48 h. In short, it runs like this:
as §1
For orientation: In western blotting, separated proteins are transferred to a membrane and probed.

The nature of assay [4]: Cell cycle arrest in human EOL-1 cells assessed as accumulation at G0/G1 phase at 4 uM after 48 hrs by flow cytometry (reference value: 54 %). The class given is functional, cell-based. To be noted: EOL1. On the technique in general: Flow cytometry measures light scatter and fluorescence of single cells or particles in a stream.
Assay [5] can be described thus: Cell cycle arrest in human EOL-1 cells assessed as accumulation at G0/G1 phase at 3 uM after 12 hrs by flow cytometry (reference value: 54 %). The assay is classed as functional, cell-based. To be noted: EOL1.
A short description of assay [6]: Cell cycle arrest in human EOL-1 cells assessed as accumulation at G0/G1 phase at 5 uM after 12 hrs by flow cytometry (reference value: 54 %). The assay is classed as functional, cell-based. To be noted: EOL1.
For assay [7], the system named is EOL1. As to the kind of experiment: Reduction in Flt3 protein level in human EOL-1 cells at 4 uM after 12 hrs by Western blot analysis. The assay is classed as functional. To be noted: EOL1, 12 h. In short, it runs like this: as §1
Assay [8] has as its system EOL1. As to the kind of experiment: Reduction in Flt3 protein level in human EOL-1 cells at 4 uM after 24 hrs by Western blot analysis. The class given is functional. To be noted: EOL1, 24 h. In short, it runs like this: as §1
Assay [9] relates to EOL1. Put plainly: Reduction in Flt3 protein level in human EOL-1 cells at 4 uM after 48 hrs by Western blot analysis. The assay is classed as functional. As to conditions: EOL1, 48 h. In short, it runs like this: as §1
Assay [10] has as its system EOL1. As to the kind of experiment: Reduction in Flt3 protein level in human EOL-1 cells at 3 uM after 12 hrs by Western blot analysis. The class given is functional. To be noted: EOL1, 12 h. In short, it runs like this: as §1
In assay [11] the test system is EOL1. Put plainly: Reduction in Flt3 protein level in human EOL-1 cells at 5 uM after 12 hrs by Western blot analysis. The class given is functional. To be noted: EOL1, 12 h. In short, it runs like this:
as §1

Assay [12] deals with EOL1. Put plainly: Reduction in STAT5A protein level in human EOL-1 cells at 3 uM after 12 hrs by Western blot analysis. The class given is functional. To be noted: EOL1, 12 h. In short, it runs like this:
as §1

Assay [13] relates to EOL1. Put plainly: Reduction in STAT5A protein level in human EOL-1 cells at 4 uM after 12 hrs by Western blot analysis. To be noted: EOL1, 12 h. The assay is classed as functional. In short, it runs like this: as §1
Assay [14] relates to EOL1. As to the kind of experiment: Reduction in STAT5A protein level in human EOL-1 cells at 5 uM after 12 hrs by Western blot analysis. To be noted: EOL1, 12 h. The class given is functional. In short, it runs like this:
as §1

Assay [15] deals with EOL1. Put plainly: Reduction in STAT5A protein level in human EOL-1 cells after 12 hrs by Western blot analysis. The class given is functional, cell-based. In short, it runs like this: as §1
Assay [16] has as its system EOL1. Put plainly: Reduction in Flt3 protein level in human EOL-1 cells after 12 hrs by Western blot analysis. The class given is functional, cell-based. In short, it runs like this: as §1
Assay [17] is described as follows: Antiproliferative activity against human EOL-1 cells at 3 uM after 12 hrs by trypan blue exclusion assay. The assay is classed as functional, EOL1. In short, it runs like this: (§2)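 EoL-1 cells (RPMI-1640, 10% fetal calf serum, L-glutamine, penicillin/streptomycin) exposed 12 h; viable counts by trypan blue exclusion over time; growth rate (cells/h) taken as slope of cell number vs incubation time, compared with vehicle-control growth rate.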

The nature of assay [18]: Antiproliferative activity against human EOL-1 cells at 4 uM after 12 hrs by trypan blue exclusion assay. The assay is classed as functional, EOL1. In short, it runs like this: as §2
Assay [19] can be described thus: Antiproliferative activity against human EOL-1 cells at 5 uM after 12 hrs by trypan blue exclusion assay. The class given is functional, EOL1. In short, it runs like this: as §2
Assay [20] is described as follows: Cell cycle arrest in human EOL-1 cells assessed as accumulation at G0/G1 phase at 4 uM after 12 hrs by flow cytometry (reference value: 54 %). As to conditions: EOL1. The assay is classed as functional, cell-based.
Assay [21] can be described thus: Cell cycle arrest in human EOL-1 cells assessed as accumulation at G0/G1 phase at 4 uM after 24 hrs by flow cytometry (reference value: 54 %). The class given is functional, cell-based. To be noted: EOL1.
Assay [22] in a line: Cell cycle arrest in human EOL-1 cells assessed as accumulation at G0/G1 phase after 12 hrs by flow cytometry relative to control. To be noted: EOL1.
The subject of assay [23] is EOL1. Put plainly: Reduction in Flt3 protein level in human EOL-1 cells at 10 uM after 12 hrs by Western blot analysis. To be noted: EOL1, 12 h. The class given is functional. In short, it runs like this: as §1
Assay [24] deals with EOL1. Put plainly: Reduction in Flt3 protein level in human EOL-1 cells at 10 uM after 24 hrs by Western blot analysis. The assay is classed as functional. As to conditions: EOL1, 24 h. In short, it runs like this:
as §1

Assay [25] relates to EOL1. Put plainly: Reduction in Flt3 protein level in human EOL-1 cells at 10 uM after 48 hrs by Western blot analysis. The class given is functional. To be noted: EOL1, 48 h. In short, it runs like this:
as §1

The structures appear in SMILES notation.

Regarding `O=C(/C=C/c1ccc(O)cc1)CC(=O)/C=C/c1ccc(O)cc1` [BISDEMETHOXYCURCUMIN], half-maximal inhibition in [1] (IC50) required 22.3 µM. The inhibition – broadly, the percentage by which the read-out fell short of the control – at 15 µM in the assay on EOL1 [2] was determined as 26%; with EOL1 [3], 3%.

Turning to `COc1cc(/C=C/C(=O)CC(=O)/C=C/c2ccc(O)c(OC)c2)ccc1O` [CURCUMIN], the Activity in assay [4] came out at 54%; in assay [5], 66%; in assay [6], 75%; in assay [17] it was 17%; in assay [18], 25%; in [19], 58%. The Activity is 71% in assay [20], 58% in assay [21] and “Dose-dependent effect” in [22]. Besides, half-maximal inhibition in assay [1] (IC50) required 6.7 µM. Also, the inhibition at 4 µM in the assay on EOL1 [7] turned out to be 37%; with EOL1 [8] it was 33%; in the assay on EOL1 [9], 12%; in the assay with EOL1 [13] it was 44%. The figures for the inhibition at 3 µM with EOL1 [10] and in the assay with EOL1 [12] were 17% and 13%, respectively. In addition, the inhibition at 5 µM in the assay with EOL1 [11] was 70%; in the assay on EOL1 [14], 82%. Also, the inhibition result in the assay with EOL1 [15] and in the assay on EOL1 [16] was “Dose-dependent effect” in each case.

`COc1cc(/C=C/C(O)=C/C(=O)/C=C/c2ccc(O)cc2)ccc1O` [DEMETHOXYCURCUMIN]: the IC50 (in general, the point on the concentration scale where inhibition reaches its midpoint) in [1] was 15.6 µM. Moreover, the inhibition at 10 µM was found to be 4% in the assay on EOL1 [23], 32% in the assay with EOL1 [24] and 46% with EOL1 [25].

For the origin of these results see ChEMBL document CHEMBL3232947, “Inhibitory effect of turmeric curcuminoids on FLT3 expression and cell cycle arrest in the FLT3-overexpressing EoL-1 leukemic cell line” (J Nat Prod, 2014).
